Experimental data as given in ChEMBL document CHEMBL1135626, “Imidazole inhibitors of cytokine release: probing substituents in the 2 position” (J Med Chem, 2002).

Tested on: not listed separately
Assay: Inhibition of the release of interleukin-1-beta from peripheral blood mononuclear cells
Format: functional
Settings: Homo sapiens
Summary of the method: (§1)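 PBMC isolated from healthy donor blood by density gradient centrifugation, ~10⁶ cells/mL, preincubated 15 min (37 °C, 5% CO2) with compounds in DMSO (1% final), then LPS 1µg/mL (E. coli 026:B6) for 4 h. Supernatant IL-1β and TNF-α by ELISA after ice stop and centrifugation. IC50 from semilog plot of % reduction vs control, 10^-4–10^-8 M; at least duplicate.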

Row | Structure (SMILES) | IC50
1 | C[S+]([O-])c1cc(CSc2nc(-c3ccncc3)c(-c3ccc(F)cc3)[nH]2)ccc1O (configuration not stated) | 2.3 µM
2 | Fc1ccc(-c2[nH]c(SCCCc3ccccc3)nc2-c2ccncc2)cc1 | 0.47 µM
3 | CSc1ccccc1CSc1nc(-c2ccc(F)cc2)c(-c2ccncc2)[nH]1 | 6.7 µM
4 | CSc1nc(-c2ccncc2)c(-c2ccc(F)cc2)[nH]1 | 0.044 µM
5 | CS(=O)(=O)c1ccc(CSc2nc(-c3ccc(Br)cc3)c(-c3ccncc3)[nH]2)cc1 | 0.64 µM
6 | Fc1ccc(-c2[nH]c(CCc3ccccc3)nc2-c2ccncc2)cc1 | 0.14 µM
7 | CSc1cc(CSc2nc(-c3ccncc3)c(-c3ccc(F)cc3)[nH]2)ccc1O | 0.28 µM
8 | Fc1ccc(-c2[nH]c(/C=C/c3ccccc3)nc2-c2ccncc2)cc1 | 0.13 µM
9 | Fc1ccc(-c2[nH]c(SCC3CCCCC3)nc2-c2ccncc2)cc1 | 0.24 µM
10 | CS(=O)(=O)c1ccc(CSc2nc(-c3ccccc3)c(-c3ccncc3)[nH]2)cc1 | 1.7 µM
11 | CSc1cccc(CSc2nc(-c3ccncc3)c(-c3ccc(F)cc3)[nH]2)c1 | 0.55 µM
12 | CSc1ccc(CSc2nc(-c3ccc(Cl)cc3)c(-c3ccncc3)[nH]2)cc1 | 2.2 µM
13 | CSc1cc(Cl)cc(CSc2nc(-c3ccc(F)cc3)c(-c3ccncc3)[nH]2)c1O | 0.64 µM
14 | CSc1ccc(CSc2nc(-c3ccc(Br)cc3)c(-c3ccncc3)[nH]2)cc1 | 2.4 µM
15 | C[S+]([O-])c1ccc(CSc2nc(-c3ccccc3)c(-c3ccncc3)[nH]2)cc1 (configuration not stated) | 0.84 µM
16 | CSc1ccc(CSc2nc(-c3ccc(F)cc3)c(-c3ccncc3)[nH]2)cc1 | 0.67 µM
17 | C[S+]([O-])c1ccc(CSc2nc(-c3ccc(Br)cc3)c(-c3ccncc3)[nH]2)cc1 (configuration not stated) | 0.82 µM
18 | C[S+]([O-])c1ccc(CCCSc2nc(-c3ccc(F)cc3)c(-c3ccncc3)[nH]2)cc1 (configuration not stated) | 0.18 µM
19 | N#CCSc1nc(-c2ccncc2)c(-c2ccc(F)cc2)[nH]1 | < 0.1 µM

Row | Structure (SMILES) | IC50
20 | C[S+]([O-])c1ccc(CCSc2nc(-c3ccncc3)c(-c3ccc(F)cc3)[nH]2)cc1 (configuration not stated) | 0.5 µM
21 | C[S+]([O-])c1ccc(CSc2nc(-c3ccc(F)cc3)c(-c3cccnc3)[nH]2)cc1 (configuration not stated) | 98 µM
22 | C[S+]([O-])c1ccc(CSc2nc(-c3ccc(Cl)cc3)c(-c3ccncc3)[nH]2)cc1 (configuration not stated) | 0.32 µM
23 | CSc1ccc(CSc2nc(-c3ccccc3)c(-c3ccncc3)[nH]2)cc1 | 72.5 µM
24 | C[S+]([O-])c1ccccc1CSc1nc(-c2ccc(F)cc2)c(-c2ccncc2)[nH]1 (configuration not stated) | 0.9 µM
25 | C[S+]([O-])c1cccc(CSc2nc(-c3ccncc3)c(-c3ccc(F)cc3)[nH]2)c1 (configuration not stated) | 1 µM
26 | C[S+]([O-])c1ccc(O)c(CSc2nc(-c3ccc(F)cc3)c(-c3ccncc3)[nH]2)c1 (configuration not stated) | 1 µM
27 | CSc1ccc(O)c(CSc2nc(-c3ccc(F)cc3)c(-c3ccncc3)[nH]2)c1 | 0.74 µM
28 | Fc1ccc(-c2[nH]c(SCCc3ccccc3)nc2-c2ccncc2)cc1 | 0.64 µM
29 | Oc1cccc(CSc2nc(-c3ccc(F)cc3)c(-c3ccncc3)[nH]2)c1 | 0.31 µM
30 | Oc1ccccc1CSc1nc(-c2ccc(F)cc2)c(-c2ccncc2)[nH]1 | 0.44 µM
31 | CS(=O)(=O)c1ccc(CSc2nc(-c3ccc(F)cc3)c(-c3ccncc3)[nH]2)cc1 | 0.33 µM
32 | C[S+]([O-])c1ccc(CSc2nc(-c3ccc(F)cc3)c(-c3ccncc3)[nH]2)cc1 (configuration not stated) | 0.38 µM
33 | Fc1ccc(-c2[nH]c(SCc3ccccc3)nc2-c2ccncc2)cc1 | 0.3 µM
34 | Oc1ccc(CSc2nc(-c3ccncc3)c(-c3ccc(F)cc3)[nH]2)cc1 | 0.37 µM
35 | C[S+]([O-])c1cc(Cl)cc(CSc2nc(-c3ccc(F)cc3)c(-c3ccncc3)[nH]2)c1O (configuration not stated) | 4.4 µM
36 | Fc1ccc(-c2[nH]c(SCc3cccc4ccccc34)nc2-c2ccncc2)cc1 | 0.82 µM
37 | CS(=O)(=O)c1ccc(CSc2nc(-c3ccc(Cl)cc3)c(-c3ccncc3)[nH]2)cc1 | 0.32 µM

Molecular target: Mitogen-activated protein kinase 14 (Homo sapiens, UniProt Q16539)
Assay: Inhibition of Mitogen-activated protein kinase p38 (P38 MAPK)
Settings: not given

Sequence of Mitogen-activated protein kinase 14 (Q16539 whole entry): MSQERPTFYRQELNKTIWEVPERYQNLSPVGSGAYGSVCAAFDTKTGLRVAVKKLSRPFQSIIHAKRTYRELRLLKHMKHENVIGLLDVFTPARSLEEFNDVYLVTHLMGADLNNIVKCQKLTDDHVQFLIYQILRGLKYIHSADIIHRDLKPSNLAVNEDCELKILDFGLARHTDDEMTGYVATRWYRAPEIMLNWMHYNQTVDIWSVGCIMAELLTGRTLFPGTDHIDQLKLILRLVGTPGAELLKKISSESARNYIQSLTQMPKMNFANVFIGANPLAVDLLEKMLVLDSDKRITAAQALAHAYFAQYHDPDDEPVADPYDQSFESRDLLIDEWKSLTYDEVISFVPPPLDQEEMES

Row | Structure (SMILES) | IC50
38 | C[S+]([O-])c1cc(CSc2nc(-c3ccncc3)c(-c3ccc(F)cc3)[nH]2)ccc1O (configuration not stated) | 3.4 µM
39 | CSc1nc(-c2ccncc2)c(-c2ccc(F)cc2)[nH]1 | 0.63 µM
40 | Fc1ccc(-c2[nH]c(CCc3ccccc3)nc2-c2ccncc2)cc1 | 0.69 µM
41 | CSc1cc(CSc2nc(-c3ccncc3)c(-c3ccc(F)cc3)[nH]2)ccc1O | 3.8 µM
42 | CSc1cccc(CSc2nc(-c3ccncc3)c(-c3ccc(F)cc3)[nH]2)c1 | 2.3 µM
43 | C[S+]([O-])c1ccc(CSc2nc(-c3ccccc3)c(-c3ccncc3)[nH]2)cc1 (configuration not stated) | 12 µM
44 | C[S+]([O-])c1ccc(CSc2nc(-c3ccc(Br)cc3)c(-c3ccncc3)[nH]2)cc1 (configuration not stated) | 3.8 µM
45 | C[S+]([O-])c1ccc(CCCSc2nc(-c3ccc(F)cc3)c(-c3ccncc3)[nH]2)cc1 (configuration not stated) | 0.75 µM
46 | C[S+]([O-])c1ccc(CCSc2nc(-c3ccncc3)c(-c3ccc(F)cc3)[nH]2)cc1 (configuration not stated) | 1.5 µM
47 | C[S+]([O-])c1ccc(CSc2nc(-c3ccc(Cl)cc3)c(-c3ccncc3)[nH]2)cc1 (configuration not stated) | 1.4 µM
48 | C[S+]([O-])c1cccc(CSc2nc(-c3ccncc3)c(-c3ccc(F)cc3)[nH]2)c1 (configuration not stated) | 2.1 µM
49 | C[S+]([O-])c1ccc(CSc2nc(-c3ccc(F)cc3)c(-c3ccncc3)[nH]2)cc1 (configuration not stated) | 4 µM
50 | Fc1ccc(-c2[nH]c(SCc3ccccc3)nc2-c2ccncc2)cc1 | 35 µM
51 | Oc1ccc(CSc2nc(-c3ccncc3)c(-c3ccc(F)cc3)[nH]2)cc1 | 5.7 µM

Species: Homo sapiens
Assay: Ability to inhibit the release of tumor necrosis factor alpha (TNF-alpha) from whole blood
Format: functional
Settings: not given
Summary of the method: (§2)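 Human whole blood preincubated 15 min (37 °C, 5% CO2) with compounds in Cremophor EL/ethanol 70:30 (1% final), then stimulated 4 h with 1µg/mL LPS (E. coli 026:B6). Reaction stopped on ice, samples centrifuged, supernatant IL-1β and TNF-α measured by ELISA. IC50 read from semilog plot of % reduction vs control over 10^-4–10^-8 M; at least duplicate.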

Row | Structure (SMILES) | IC50
52 | C[S+]([O-])c1cc(CSc2nc(-c3ccncc3)c(-c3ccc(F)cc3)[nH]2)ccc1O (configuration not stated) | 9 µM
53 | CSc1nc(-c2ccncc2)c(-c2ccc(F)cc2)[nH]1 | 4.2 µM
54 | C[S+]([O-])c1ccccc1CSc1nc(-c2ccc(F)cc2)c(-c2ccncc2)[nH]1 (configuration not stated) | 47.5 µM
55 | C[S+]([O-])c1cccc(CSc2nc(-c3ccncc3)c(-c3ccc(F)cc3)[nH]2)c1 (configuration not stated) | 33.5 µM
56 | C[S+]([O-])c1ccc(O)c(CSc2nc(-c3ccc(F)cc3)c(-c3ccncc3)[nH]2)c1 (configuration not stated) | 103 µM
57 | CS(=O)(=O)c1ccc(CSc2nc(-c3ccc(F)cc3)c(-c3ccncc3)[nH]2)cc1 | 28.8 µM
58 | C[S+]([O-])c1ccc(CSc2nc(-c3ccc(F)cc3)c(-c3ccncc3)[nH]2)cc1 (configuration not stated) | 20.3 µM

Species: Homo sapiens
Assay: Ability to inhibit the release of interleukin-1-beta (IL-1 beta) from whole blood
Format: functional
Settings: not given
Summary of the method: as §2

Row | Structure (SMILES) | IC50
59 | C[S+]([O-])c1cc(CSc2nc(-c3ccncc3)c(-c3ccc(F)cc3)[nH]2)ccc1O (configuration not stated) | 12.1 µM
60 | CSc1nc(-c2ccncc2)c(-c2ccc(F)cc2)[nH]1 | 1.2 µM
61 | C[S+]([O-])c1ccccc1CSc1nc(-c2ccc(F)cc2)c(-c2ccncc2)[nH]1 (configuration not stated) | 4 µM
62 | C[S+]([O-])c1cccc(CSc2nc(-c3ccncc3)c(-c3ccc(F)cc3)[nH]2)c1 (configuration not stated) | 4.1 µM
63 | C[S+]([O-])c1ccc(O)c(CSc2nc(-c3ccc(F)cc3)c(-c3ccncc3)[nH]2)c1 (configuration not stated) | 13 µM
64 | CS(=O)(=O)c1ccc(CSc2nc(-c3ccc(F)cc3)c(-c3ccncc3)[nH]2)cc1 | 2.9 µM
65 | C[S+]([O-])c1ccc(CSc2nc(-c3ccc(F)cc3)c(-c3ccncc3)[nH]2)cc1 (configuration not stated) | 2.78 µM

Tested on: not listed separately
Assay: Inhibition of the release of tumor necrosis factor alpha from peripheral blood mononuclear cells
Format: functional
Settings: Homo sapiens
Summary of the method: as §1

Row | Structure (SMILES) | IC50
66 | C[S+]([O-])c1cc(CSc2nc(-c3ccncc3)c(-c3ccc(F)cc3)[nH]2)ccc1O (configuration not stated) | 5 µM
67 | Fc1ccc(-c2[nH]c(SCCCc3ccccc3)nc2-c2ccncc2)cc1 | 16 µM
68 | CSc1ccccc1CSc1nc(-c2ccc(F)cc2)c(-c2ccncc2)[nH]1 | 18.3 µM
69 | CSc1nc(-c2ccncc2)c(-c2ccc(F)cc2)[nH]1 | 0.9 µM
70 | CS(=O)(=O)c1ccc(CSc2nc(-c3ccc(Br)cc3)c(-c3ccncc3)[nH]2)cc1 | 7.3 µM
71 | Fc1ccc(-c2[nH]c(CCc3ccccc3)nc2-c2ccncc2)cc1 | 5.4 µM
72 | CSc1cc(CSc2nc(-c3ccncc3)c(-c3ccc(F)cc3)[nH]2)ccc1O | 1.1 µM
73 | Fc1ccc(-c2[nH]c(/C=C/c3ccccc3)nc2-c2ccncc2)cc1 | 6.5 µM
74 | Fc1ccc(-c2[nH]c(SCC3CCCCC3)nc2-c2ccncc2)cc1 | 33.8 µM
75 | CS(=O)(=O)c1ccc(CSc2nc(-c3ccccc3)c(-c3ccncc3)[nH]2)cc1 | 8 µM
76 | CSc1cccc(CSc2nc(-c3ccncc3)c(-c3ccc(F)cc3)[nH]2)c1 | 12 µM
77 | CSc1ccc(CSc2nc(-c3ccc(Cl)cc3)c(-c3ccncc3)[nH]2)cc1 | 14 µM
78 | CSc1cc(Cl)cc(CSc2nc(-c3ccc(F)cc3)c(-c3ccncc3)[nH]2)c1O | 13.3 µM
79 | CSc1ccc(CSc2nc(-c3ccc(Br)cc3)c(-c3ccncc3)[nH]2)cc1 | 12.9 µM
80 | C[S+]([O-])c1ccc(CSc2nc(-c3ccccc3)c(-c3ccncc3)[nH]2)cc1 (configuration not stated) | 4.3 µM
81 | CSc1ccc(CSc2nc(-c3ccc(F)cc3)c(-c3ccncc3)[nH]2)cc1 | 4.9 µM
82 | C[S+]([O-])c1ccc(CSc2nc(-c3ccc(Br)cc3)c(-c3ccncc3)[nH]2)cc1 (configuration not stated) | 7.8 µM
83 | C[S+]([O-])c1ccc(CCCSc2nc(-c3ccc(F)cc3)c(-c3ccncc3)[nH]2)cc1 (configuration not stated) | 3.6 µM
84 | N#CCSc1nc(-c2ccncc2)c(-c2ccc(F)cc2)[nH]1 | 2.3 µM

Row | Structure (SMILES) | IC50
85 | C[S+]([O-])c1ccc(CCSc2nc(-c3ccncc3)c(-c3ccc(F)cc3)[nH]2)cc1 (configuration not stated) | 7.3 µM
86 | C[S+]([O-])c1ccc(CSc2nc(-c3ccc(F)cc3)c(-c3cccnc3)[nH]2)cc1 (configuration not stated) | > 100 µM
87 | C[S+]([O-])c1ccc(CSc2nc(-c3ccc(Cl)cc3)c(-c3ccncc3)[nH]2)cc1 (configuration not stated) | 3.1 µM
88 | CSc1ccc(CSc2nc(-c3ccccc3)c(-c3ccncc3)[nH]2)cc1 | 17.1 µM
89 | C[S+]([O-])c1ccccc1CSc1nc(-c2ccc(F)cc2)c(-c2ccncc2)[nH]1 (configuration not stated) | 15 µM
90 | C[S+]([O-])c1cccc(CSc2nc(-c3ccncc3)c(-c3ccc(F)cc3)[nH]2)c1 (configuration not stated) | 23.5 µM
91 | C[S+]([O-])c1ccc(O)c(CSc2nc(-c3ccc(F)cc3)c(-c3ccncc3)[nH]2)c1 (configuration not stated) | 5.8 µM
92 | CSc1ccc(O)c(CSc2nc(-c3ccc(F)cc3)c(-c3ccncc3)[nH]2)c1 | 5.1 µM
93 | Fc1ccc(-c2[nH]c(SCCc3ccccc3)nc2-c2ccncc2)cc1 | 23.5 µM
94 | Oc1cccc(CSc2nc(-c3ccc(F)cc3)c(-c3ccncc3)[nH]2)c1 | 5.4 µM
95 | Oc1ccccc1CSc1nc(-c2ccc(F)cc2)c(-c2ccncc2)[nH]1 | 24.8 µM
96 | CS(=O)(=O)c1ccc(CSc2nc(-c3ccc(F)cc3)c(-c3ccncc3)[nH]2)cc1 | 2.5 µM
97 | C[S+]([O-])c1ccc(CSc2nc(-c3ccc(F)cc3)c(-c3ccncc3)[nH]2)cc1 (configuration not stated) | 1.1 µM
98 | Fc1ccc(-c2[nH]c(SCc3ccccc3)nc2-c2ccncc2)cc1 | 3.5 µM
99 | Oc1ccc(CSc2nc(-c3ccncc3)c(-c3ccc(F)cc3)[nH]2)cc1 | 6.8 µM
100 | C[S+]([O-])c1cc(Cl)cc(CSc2nc(-c3ccc(F)cc3)c(-c3ccncc3)[nH]2)c1O (configuration not stated) | 28 µM
101 | Fc1ccc(-c2[nH]c(SCc3cccc4ccccc34)nc2-c2ccncc2)cc1 | 8.8 µM
102 | CS(=O)(=O)c1ccc(CSc2nc(-c3ccc(Cl)cc3)c(-c3ccncc3)[nH]2)cc1 | 6.1 µM
